Consider 25 compounds from ChEMBL document CHEMBL4819129, “Design, synthesis and lipid-lowering activities of penipyridone derivatives” (Bioorg Med Chem, 2021).

Data set [1] relates to HepG2. Description: Hypolipidemic activity in human HepG2 cells assessed as inhibition of oleic acid-induced lipid accumulation at 10 uM. In kind it is functional, cell-based. The method, boiled down:
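Oleic acid-induced lipid accumulation in HepG2; cells given 100 μM oleic acid with or without compound at 10 μM in DMSO; DMSO-only and OA-only controls, Simvastatin 10 μM positive control. Lipid quantified by oil red O staining. Mean ± SD, n = 4–6, at least three independent experiments.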

The test system of data set [2] is HepG2. Description: Hypolipidemic activity in human HepG2 cells assessed as inhibition of oleic acid-induced triglyceride accumulation at 10 uM after 24 hrs. In kind it is functional, cell-based. The gist of the method:
(§1)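 HepG2 in 12-well plates at 2 × 10⁵ cells/well, 37 °C; after 24 h, co-treated 24 h with 100 μmol/L oleic acid plus compound (DMSO vehicle) or Simvastatin 10 μM. Cells rinsed twice in PBS, lysed on ice 20 min, and triglyceride and total cholesterol contents measured. OA-only cells served as reference. Mean ± SD, n = 4.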

The subject of data set [3] is HepG2. Description: Cytotoxicity against human HepG2 cells assessed as reduction in cell viability at 400 uM incubated for 48 hrs by MTT assay. Type of data set: cell-based. As to conditions: hepg2, 48 h. The gist of the method:
(§2)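 MTT viability in HepG2 seeded at 1.2 × 10⁴ cells/well, grown 24 h, then given serial dilutions from DMSO stocks (0.22 μm-filtered) in DMEM + 10% FBS, DMSO as control; 48 h at 37 °C. MTT 5 mg/mL in PBS added for 4 h, formazan dissolved in 10% SDS/0.01 N HCl, A490 read; DMSO wells = 100% viable. Mean ± SD, n = 6.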

Data set [4] deals with HepG2. Description: Cytotoxicity against human HepG2 cells assessed as reduction in cell viability at 100 uM by MTT assay. As to conditions: hepg2, 100 µM. In kind it is cell-based. The method, boiled down:
as §2
In general terms: Formazan colour is commonly taken as a measure of viable cells.

In data set [5] the test system is HepG2. Description: Hypolipidemic activity against oleic acid-induced lipid accumulation in human HepG2 cell model assessed as decrease in triglycerides level at 10 uM measured after 24 hrs. More on the design: scale not given: the % may be the effect or the level left. Type of data set: functional. The method, boiled down: as §1
The test system of data set [6] is HepG2. Description: Hypolipidemic activity against oleic acid-induced lipid accumulation in human HepG2 cell model assessed as decrease in total cholestrol level at 10 uM measured after 24 hrs. More on the design: scale not given: the % may be the effect or the level left. In kind it is functional. The method, boiled down:
as §1

In data set [7] the test system is HepG2. Description: Hypolipidemic activity against oleic acid-induced lipid accumulation in human HepG2 cell model assessed as decrease in total cholestrol level at 5 uM measured after 24 hrs. Type of data set: functional. More on the design: scale not given: the % may be the effect or the level left. The method, boiled down:
as §1

Data set [8] relates to HepG2. Description: Hypolipidemic activity against oleic acid-induced lipid accumulation in human HepG2 cell model assessed as decrease in triglycerides level at 20 uM measured after 24 hrs. More on the design: scale not given: the % may be the effect or the level left. In kind it is functional. The method, boiled down:
as §1

The test system of data set [9] is HepG2. The data set can be described thus: Hypolipidemic activity in human HepG2 cells assessed as reduction in OA-induced lipid accumulation incubated for 1 hrs by Oil Red O staining based assay. As to conditions: time 24.0 hrs, in the assay text read “24 hrs” for “1 hrs”. Type of data set: functional, cell-based. The method, boiled down: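 Oil red O: HepG2 fixed in 10% neutral formalin 1 h at room temperature, PBS-washed, stained 1 h with 0.5% oil red O in 60% isopropanol, water-washed and imaged (40×). For quantification, stained lipid droplets (30 min) washed with 70% ethanol and absorbance read at 358 nm.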

Data set [10] relates to HepG2. Description: Hypolipidemic activity against oleic acid-induced lipid accumulation in human HepG2 cell model assessed as decrease in total cholestrol level at 20 uM measured after 24 hrs. In kind it is functional. On the set-up: scale not given: the % may be the effect or the level left. The method, boiled down:
as §1

Calls of active or inactive are those of the source. The rule behind the calls is not given here.

Regarding `NC(=O)c1cnc([C@@H](O)c2ccccc2)cc1OCCO`, the result in the data set on HepG2 [1] was inactive.

In the case of `CC(=O)O[C@@H](c1ccccc1)c1cc(=O)c(C(N)=O)cn1Cc1cc(C(F)(F)F)cc(C(F)(F)F)c1`, the outcome in the data set on HepG2 [1] was inactive.

`CC(=O)O[C@@H](c1ccccc1)c1cc(OCCO)c(C(=O)N(C)C)cn1`: the outcome with HepG2 [1] was inactive.

As to `CC(=O)O[C@@H](c1ccccc1)c1cc(OCc2cc(C(F)(F)F)cc(C(F)(F)F)c2)c(C(N)=O)cn1`, the result in the data set with HepG2 [1] was inactive.

Regarding `CCOC(=O)COc1cc([C@@H](OC(C)=O)c2ccccc2)ncc1C(N)=O`, the result with HepG2 [2] and in the data set with HepG2 [1] was Active. The Activity entry with HepG2 [3] and in the data set on HepG2 [4] was “Non-Toxic” in each case.

`CC(=O)O[C@@H](c1ccccc1)c1cc(=O)c(C(N)=O)cn1CCN1CCCC1`: the outcome with HepG2 [1] was Active.

As for `CC(C)CC(=O)O[C@@H](c1ccccc1)c1cc(OCCO)c(C(N)=O)cn1`, the outcome with HepG2 [1] was inactive.

`COCCn1cc(C(N)=O)c(=O)cc1[C@@H](OC(C)=O)c1ccccc1`: the result with HepG2 [1] was inactive.

In the case of `CC(=O)O[C@@H](c1ccccc1)c1cc(OCc2ccccc2)c(C(N)=O)cn1`, the outcome in the data set on HepG2 [1] was inactive.

For `CC(=O)O[C@@H](c1ccccc1)c1cc(=O)c(C(=O)NC(=O)CC(C)C)cn1CCO`, the outcome in the data set on HepG2 [1] was Active.

As for `NC(=O)c1cnc(Cc2ccccc2)cc1OCCO`, the Activity result with HepG2 [4] was “Non-Toxic”. Besides, in the data set with HepG2 [1], the result was Active.

For the compound `CC(C)CC(=O)O[C@@H](c1ccccc1)c1cc(=O)c(C(N)=O)cn1CCO`, the outcome in the data set with HepG2 [1] was inactive.

Consider `COc1ccc(Cn2cc(C(N)=O)c(=O)cc2[C@@H](OC(C)=O)c2ccccc2)cc1`, for which the outcome in the data set on HepG2 [1] was inactive.

Take `CC(=O)O[C@@H](c1ccccc1)c1cc(=O)c(C(N)=O)cn1CCN1CCCCC1`: the outcome with HepG2 [1] was Active.

For the compound `CC(=O)O[C@@H](c1ccccc1)c1cc(=O)c(C(N)=O)cn1Cc1ccccc1`, in the data set on HepG2 [1], the result was inactive.

In the case of `CC(=O)O[C@@H](c1ccccc1)c1cc(OCCN(C)C)c(C(N)=O)cn1`, the Activity entry in the data set on HepG2 [4] is reported as “Non-Toxic”. For the same compound, the outcome in the data set with HepG2 [1] was Active.

Turning to `CC(=O)O[C@@H](c1ccccc1)c1cc(=O)c(C(N)=O)cn1CCN(C)C`, the Activity entry in the data set with HepG2 [4] is recorded as “Non-Toxic”. Besides, the result with HepG2 [1] was Active.

Turning to `CC(=O)O[C@H](c1ccccc1)c1cc(OCCO)c(C(N)=O)cn1`, in the data set on HepG2 [1], the result was inactive.

As for `COCCOc1cc([C@@H](OC(C)=O)c2ccccc2)ncc1C(N)=O`, the outcome in the data set with HepG2 [1] was inactive.

Take `CCC(C)(C)C(=O)O[C@H]1C[C@@H](C)C=C2C=C[C@H](C)[C@H](CC[C@@H]3C[C@@H](O)CC(=O)O3)[C@H]21` [SIMVASTATIN]: the Activity is reported as 29.1% with HepG2 [5] and 12.1% with HepG2 [6].

Turning to `CC(=O)O[C@@H](c1ccccc1)c1cc(OCCN2CCCC2)c(C(N)=O)cn1`, in the data set on HepG2 [1], the result was Active.

As to `NC(=O)c1cn(CCO)c(-c2ccccc2)cc1=O`, the Activity result in the data set on HepG2 [4] is reported as “Non-Toxic”. Besides, the outcome in the data set on HepG2 [1] was Active.

For `CC(=O)O[C@@H](c1ccccc1)c1cc(OCCN2CCSCC2)c(C(N)=O)cn1`, the result with HepG2 [2] and with HepG2 [1] was Active. For the same compound, the Activity result in the data set on HepG2 [3] is “Non-Toxic”; in the data set with HepG2 [4] it was “Non-Toxic”; in the data set on HepG2 [7] it was 12.8%; with HepG2 [8] it was 30.2%; in the data set on HepG2 [9] it was “Dose-Dependent Effect”; with HepG2 [10] it was 14.8%.

For the compound `CC(=O)O[C@@H](c1ccccc1)c1cc(OCCO)c(C(N)=O)cn1`, the result in the data set on HepG2 [2] and in the data set on HepG2 [1] was Active. In the data set on HepG2 [3], the Activity result is “Non-Toxic”.

Regarding `CC(=O)O[C@@H](c1ccccc1)c1cc(OCCN2CCOCC2)c(C(N)=O)cn1`, the Activity result in the data set with HepG2 [4] is reported as “Non-Toxic”. The result in the data set with HepG2 [1] was Active.
